Assay outcomes (PubChem BioAssay)
Compounds with a hit are over-represented: about 3.2% of the library has one in this group of screens.
S100A4 inh HTS: inhibitors of S100A4-myosin IIA peptide binding, primary screen, biochemical, fluorescence polarization, TAMRA-MyoIIA peptide. Protein S100-A4 (Homo sapiens), P26447. inhibition, % at 10.7 µM. 0.14% of 360,000 active. AID 652163, 2013;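 active = mean inhibition of at least 70% across replicates, with every replicate also reaching that level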
Target sequence (P26447 whole entry, looked up): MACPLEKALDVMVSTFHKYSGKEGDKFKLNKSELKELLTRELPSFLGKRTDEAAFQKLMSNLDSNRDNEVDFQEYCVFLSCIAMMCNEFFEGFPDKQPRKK
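Test system: S100A4 monomer protein. Medium: HEPES buffer with Ca2+, pH 7.2. Reagent: fluorescent myosin IIA peptide, 5 nM. Compound dosing: single-point compound testing. Timing: 5 min between mix addition and reading. Benchmarks: DMSO neutral and TFP positive wells.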
Cneo AK release: Cryptococcus neoformans cell lysis inducers, primary screen, AK release luminescence, single concentration. AID 651654, 2012. C. neoformans lysis, adenylate kinase release luminescence, 4 h; normalised: neutral wells 0, clomiphene wells 100. lysis activity, % at 15 µM. 0.2% of 360,000 active;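 active = mean lysis activity across replicates of at least 80%, whatever share of replicates individually reach that level; inactive = mean lysis activity below 80%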
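Assay system: Cryptococcus neoformans yeast cells / Dosing: single-point compound dose / Timing: 4 h at 37 °C static, read 1 h later / Measured by: luminescence of released adenylate kinase using an AK detection reagent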
Ecoli rRNA inh: reduced GFP signal of wild-type E. coli, primary screen, bacterial rRNA inhibitor project, GFP/RFP fluorescence, OD600, single point; E. coli WT GFP vs humanized-ribosome RFP mutants, 24 h; stronger effect = lower value; DMSO median 0, no signal -100; GFP signal change (wild-type ribosome), % (no concentration beside the values); 1.6% of 350,000 active; AID 720706, 2013;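 active = significant combined selectivity score with lowered wild-type GFP, culture density cut under 30%, mutant RFP and density less affected; inactive = any of these conditions unmet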
PfHsp90 yeast 2: growth inhibition of PfHsp90-expressing yeast, primary screen, antimalarial PfHsp90 inhibitor project, S. cerevisiae, BacTiter-Glo luminescence, single point, set 2; BacTiter-Glo ATP, 48 h; yeast lacking PDR1 and PDR3 efflux regulators; inhibition, % at 9.4 µM; 0.32% of 310,000 active;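 active = every replicate shows inhibition above about 80%, whatever the replicate mean, limit read from the data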;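 note: 0% = DMSO neutral controls and 100% = 20 µM radicicol positive controls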
MLL AF4-AF9 inh: inhibitors of AF4 peptide binding to AF9, primary screen, biochemical, AlphaScreen, biotin-AF4 peptide, FLAG-AF9, single point; inhibition, % at 10 µM; 0.47% of 350,000 active; Protein AF-9 (Homo sapiens), P42568;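 active = every replicate reaching a set inhibition limit, whatever the replicate mean, cut at about 25% in these data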;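 note: 0% = plate neutral control median and 100% = total signal loss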
Target sequence (P42568 whole entry, looked up): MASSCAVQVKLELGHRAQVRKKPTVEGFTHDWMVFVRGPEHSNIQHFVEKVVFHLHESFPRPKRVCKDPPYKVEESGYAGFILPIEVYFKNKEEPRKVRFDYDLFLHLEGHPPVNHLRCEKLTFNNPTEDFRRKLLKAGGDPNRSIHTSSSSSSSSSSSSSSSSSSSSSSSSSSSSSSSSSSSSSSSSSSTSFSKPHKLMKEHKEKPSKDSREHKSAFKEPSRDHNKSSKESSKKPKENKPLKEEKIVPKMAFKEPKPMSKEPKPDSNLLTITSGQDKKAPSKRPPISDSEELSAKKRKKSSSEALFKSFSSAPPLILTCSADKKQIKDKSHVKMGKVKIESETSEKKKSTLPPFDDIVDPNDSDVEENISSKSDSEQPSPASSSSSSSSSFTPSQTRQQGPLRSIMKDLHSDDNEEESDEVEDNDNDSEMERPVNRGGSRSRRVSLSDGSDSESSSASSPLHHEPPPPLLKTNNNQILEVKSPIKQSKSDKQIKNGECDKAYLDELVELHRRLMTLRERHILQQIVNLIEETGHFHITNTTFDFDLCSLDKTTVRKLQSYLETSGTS
DENV2 CPE rescue: inhibitors of DENV2 cytopathic effect, primary screen, cell-based, plate reader, single concentration; DENV2-infected cells, cytopathic effect rescue; CPE inhibition, % at 9.99 µM; 1.7% of 350,000 active; AID 651640, 2012; in the data active = CPE inhibition above about 20%, passing the limit was not always enough; tested in BHK-21 cells;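 note: 0% = median of neutral control wells and 100% = median of positive control wells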
The depositor's hits bear a star; ? = inconclusive; nt = no result given.

SMILES	S100A4 inh HTS	Cneo AK release	Ecoli rRNA inh	PfHsp90 yeast 2	MLL AF4-AF9 inh	DENV2 CPE rescue
COc1ccc2c3c(n(C)c2c1)[C@@H](CO)N(C(=O)Nc1ccc(F)cc1)CC31CN(C(=O)c2ccc3c(c2)OCO3)C1	-75.9	nt	1.7	nt	-0.1	5.4
Cc1ccc(C)c(OCC(=O)Nc2ccccc2N2CCCC2)c1	-0.2	0.8	-11.4	-9.8	7.9	-12.4
COc1ccc(-c2ccc([C@H]3[C@@H](CO)N4CCCCN(C(=O)NC(C)C)C[C@@H]34)cc2)cc1	-6.8	0.0	1.7	nt	1.8	19.9
COC(=O)c1cn(C[C@H](Cc2ccccc2)NC(=O)Nc2ccccc2)nn1	4.1	-2.5	nt	nt	-3.4	0.9
CO[C@H]1CN(C)C(=O)c2cc(NC(=O)C3CC3)ccc2OC[C@@H](C)N(Cc2cc(F)ccc2F)C[C@@H]1C	-2.3	55.9	-7.2	nt	43.5*	-15.2
Cn1nccc1NC(=O)Nc1ccc(Cl)cc1	-5.1	nt	-35.2*	4.0	-8.8	11.2
COC(=O)/C=C/c1cccc([C@H]2[C@@H]3C=CC[C@@H](C)[C@@H]3C(=O)N2Cc2ccccc2)c1	0.2	-1.8	-19.0*	-53.9	6.3	?
O=C(Nc1ccc(Cl)c([N+](=O)[O-])c1)c1ccco1	-6.2	112.3*	3.3	-8.9	-9.8	?
COc1cccc(-c2cn(CC[C@@H]3CC[C@@H](NC(C)=O)[C@H](CO)O3)nn2)c1	9.0	113.5*	-1.9	nt	-2.9	nt
CNC[C@@H]1OCCCC[C@@H](C)Oc2ccc(NS(C)(=O)=O)cc2C(=O)N([C@@H](C)CO)C[C@H]1C	nt	nt	4.6	nt	nt	nt
CCCCc1c(-c2ccccc2OC)ncn1CCc1ccccc1Cl	-3.0	nt	-32.1	nt	12.5	32.0*
O=C(NCC1CCCO1)c1ccccc1OCc1ccc(Cl)cc1 (configuration not stated)	-1.6	-2.8	-16.8	nt	-0.6	64.6*
CN1C(=O)c2cc(NC(=O)NC3CCCC3)ccc2OC[C@@H]2O[C@@H](CC(=O)NC3CCC3)CC[C@H]21	-5.0	-1.4	2.8	nt	2.8	-4.7
Nc1[nH]c(C(=O)c2ccc(Br)cc2)c(-c2ccc(F)cc2)c1C(=O)NCCc1c[nH]c2ccccc12	-0.4	nt	nt	nt	nt	26.5*
CCCCNC(=O)c1cc2c(C)cc(C)cc2[nH]1	-3.3	nt	-21.8*	12.8	-0.3	57.1*
C[C@@H]1CN([C@H](C)CO)S(=O)(=O)c2ccc(/C=C/c3ccccc3)cc2O[C@H]1CN(C)C(=O)NC1CCCCC1	12.1	1.6	-0.2	nt	8.1	-4.8
CCNC(=O)C[C@H]1CC[C@H]2[C@H](COc3ccc(NC(=O)c4cccs4)cc3C(=O)N2C)O1	8.2	-1.9	2.9	nt	0.6	1.4
COCC(=O)Nc1ccc2c(c1)C(=O)N(C)C[C@H](OC)[C@@H](C)CN[C@@H](C)CO2	nt	-6.4	4.2	nt	nt	nt
O=C(C[C@@H]1C=C[C@@H](NC(=O)Nc2ccc(C(F)(F)F)cc2)[C@H](CO)O1)NCc1ccccn1	9.0	3.1	-2.1	nt	-1.1	-1.7
O=C(C[C@@H]1CC[C@@H](NC(=O)NC2CCCC2)[C@H](CO)O1)NCc1ccc(F)cc1	120.0*	1.0	1.8	nt	-3.5	-3.6
C[C@@H]1CN([C@@H](C)CO)C(=O)Cc2cc(NC(=O)Nc3ccc4c(c3)OCO4)ccc2O[C@H]1CN(C)Cc1ccc2c(c1)OCO2	-5.9	0.2	2.3	nt	25.4*	-6.2
CCCCc1nc2cc(C(=O)NCc3cn(C)nc3C)ccc2o1	-2.0	-1.2	-4.8	-6.6	-2.6	47.3*
COc1ccc(NC(=O)N(C)C[C@H]2Oc3ccc(NC(=O)NC4CCCCC4)cc3C(=O)N([C@@H](C)CO)C[C@@H]2C)cc1	-4.8	-4.4	4.1	nt	-0.4	45.6*
C(=Nn1cnnc1)c1ccc2c(c1)CCC2	2.4	81.8*	6.0	nt	1.5	?
Cc1ccc(S(=O)(=O)Nc2ccc3c(c2)C(=O)N([C@@H](C)CO)C[C@@H](C)[C@@H](CN(C)S(=O)(=O)c2cn(C)cn2)OCCCC[C@H](C)O3)cc1	-12.3	1.8	0.6	nt	0.9	25.5*
SMILES	S100A4 inh HTS	Cneo AK release	Ecoli rRNA inh	PfHsp90 yeast 2	MLL AF4-AF9 inh	DENV2 CPE rescue
C[C@@H]1CN([C@@H](C)CO)S(=O)(=O)c2ccc(C#CC3CC3)cc2O[C@H]1CN(C)C(=O)c1ccccc1	-9.3	0.6	-25.4	nt	4.1	1.4
C[C@H]1CCCCO[C@H](CN(C)Cc2ccc3c(c2)OCO3)[C@@H](C)CN([C@@H](C)CO)C(=O)c2cc(NC(=O)Nc3cccc4ccccc34)ccc2O1	nt	0.9	-0.3	nt	nt	-23.3
Cc1noc(C)c1NC(=O)N(C)C[C@H]1Oc2ncc(C#CCN(C)C)cc2C(=O)N([C@H](C)CO)C[C@@H]1C	3.6	-0.4	5.9	nt	-0.9	9.0
CCCN1C[C@H](C)[C@@H](OC)CN(C)C(=O)c2cc(NC(=O)C3CCOCC3)ccc2OC[C@H]1C	-15.7	42.2	2.7	nt	0.1	-0.2
COc1ccc(Cl)cc1NC(=O)Nc1cccc([N+](=O)[O-])c1C	-2.0	-2.2	-31.8*	7.4	nt	nt
COc1ccccc1C#Cc1ccc([C@H]2[C@@H](C#N)N(C(=O)C3CC3)[C@@H]2CO)cc1	8.1	-3.8	2.3	nt	-0.5	12.5
O=C(O)CNC(=O)c1ccc(NS(=O)(=O)c2ccc3ccccc3c2)cc1	-0.1	-0.9	0.7	0.9	-2.6	31.1*
Cc1c(C(=O)NCc2cccnc2)oc2ccc(S(=O)(=O)N3CC(C)CC(C)C3)cc12 (configuration not stated)	2.2	-4.3	-3.9	2.8	-17.1	21.2*
COc1ccc(S(=O)(=O)N[C@H]2CC[C@H](CCNC(=O)Cc3ccccn3)O[C@H]2CO)cc1	nt	nt	1.4	nt	-0.6	nt
Cn1cc(C[C@@H](N)C(=O)O)c2ccccc21	-72.6	3.6	nt	nt	-16.6	1.1
C[C@@H]1CN([C@H](C)CO)C(=O)Cc2cc(NS(=O)(=O)c3ccccc3)ccc2O[C@@H]1CN(C)S(=O)(=O)c1ccccc1	-1.0	-0.6	-3.2	nt	-5.1	-19.8
